Assay results taken from ChEMBL document CHEMBL1914393, “Chemical scaffolds with structural similarities to siderophores of nonribosomal peptide-polyketide origin as novel antimicrobials against Mycobacterium tuberculosis and Yersinia pestis” (Bioorg Med Chem Lett, 2011).
Converted amounts (≈) assume the structure as drawn. The source made the active and inactive calls.

How the values were obtained:
[1] = tested on: Mycobacterium tuberculosis; test: Antimicrobial activity against Mycobacterium tuberculosis H37Rv in GASTD medium after 10 days by spectrophotometric analysis; format: functional, organism-based; conditions: 240 h
In short: (§1)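 Virulent H37Rv, twofold microdilution in iron-limiting GASTD or GASTD plus 100 μM FeCl3, started at OD600 0.001 from deferrated stocks. Compounds were added in DMSO (0.5% final) up to 500 μM or the solubility limit. Cultures sat stationary for 10 days at 37 °C, read at OD600. IC50 from sigmoidal fits to triplicates; MIC90 is the lowest concentration giving ≥90% inhibition versus DMSO controls. Ratios are +Fe/GASTD.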

[2] = tested on: Mycobacterium tuberculosis; test: Antimicrobial activity against Mycobacterium tuberculosis H37Rv in GASTD medium supplemented with 100 uM FeCl3 after 10 days by spectrophotometric analysis; format: functional, organism-based; conditions: 240 h; in short: as §1
[3] = tested on: Mycobacterium tuberculosis; test: Ratio of IC50 for Mycobacterium tuberculosis H37Rv in GASTD medium supplemented with 100 uM FeCl3 to IC50 for Mycobacterium tuberculosis H37Rv in Fe-deficient GASTD medium; format: functional; in short: as §1
[4] = tested on: Mycobacterium tuberculosis; test: Ratio of MIC90 for Mycobacterium tuberculosis H37Rv in GASTD medium supplemented with 100 uM FeCl3 to MIC90 for Mycobacterium tuberculosis H37Rv in Fe-deficient GASTD medium; format: functional; in short: as §1
[5] = tested on: Mycobacterium tuberculosis; test: Bactericidal activity against Mycobacterium tuberculosis H37Rv in GASTD medium at 2 times MIC after 30 days by colony counting; format: functional, organism-based
In short: (§2)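 Duplicate GASTD cultures were treated and incubated as in the growth assay (37 °C, 10 days), then serial 10-fold dilutions were plated on Middlebrook 7H11. Colonies were counted after 30 days at 37 °C and reported as CFU/mL. Bactericidal was defined as >99% killing relative to inoculum.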

Yersinia pestis [6] = test: Antimicrobial activity against Yersinia pestis KIM6-2082.1+ in PMHD medium after 26 hrs by spectrophotometric analysis; format: functional, organism-based
Yersinia pestis [7] = test: Antimicrobial activity against Yersinia pestis KIM6-2082.1+ in PMHD medium supplemented with 100 uM FeCl3 after 26 hrs by spectrophotometric analysis; format: functional, organism-based
Yersinia pestis [8] = test: Ratio of IC50 for Yersinia pestis KIM6-2082.1+ in PMHD medium supplemented with 100 uM FeCl3 to IC50 for Yersinia pestis KIM6-2082.1+ in Fe-deficient PMHD medium; format: functional
Yersinia pestis [9] = test: Ratio of MIC90 for Yersinia pestis KIM6-2082.1+ in PMHD medium supplemented with 100 uM FeCl3 to IC50 for Yersinia pestis KIM6-2082.1+ in Fe-deficient PMHD medium; format: functional
Yersinia pestis [10] = test: Bactericidal activity against Yersinia pestis KIM6-2082.1+ in PMHD medium at 2 times MIC after 3 days by colony counting; format: functional, organism-based
[11] = tested on: Mycobacterium tuberculosis; test: Bactericidal activity against Mycobacterium tuberculosis H37Rv in GASTD medium at MIC after 30 days by colony counting; format: functional, organism-based; in short: as §2
HeLa = test: Cytotoxicity against human HeLa cells at 16 uM after 24 hrs by ATPLite assay; format: cell-based
In short: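 HeLa cells in 96-well format, read with an ATPLite reagent-based viability assay. Cell–compound contact lasted 4 hr or 24 hr, and viability was expressed relative to untreated controls.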

Yersinia pestis [12] = test: Bactericidal activity against Yersinia pestis KIM6-2082.1+ in PMHD medium at MIC after 3 days by colony counting; format: functional, organism-based

SMILES | IC50 [1] [µM] | MIC90 [1] [µM] | IC50 [2] [µM] | MIC90 [2] [µM] | Ratio IC50 [3] | Ratio [4] | Activity [5] | IC50 (Yersinia pestis [6]) [µM] | MIC90 (Yersinia pestis [6]) [µM] | IC50 (Yersinia pestis [7]) [µM] | MIC90 (Yersinia pestis [7]) [µM] | Ratio IC50 (Yersinia pestis [8]) | Ratio (Yersinia pestis [9]) | Activity (Yersinia pestis [10]) | Activity [11] | Activity (HeLa) [%] | Activity (Yersinia pestis [12])
N/C(=N\O)N/N=C/c1ccccc1O | 11 | 222 (≈ 43.1 µg/mL) | 15 | 26 (≈ 5.05 µg/mL) | 1 | 1 | Active | 70 | 250 (≈ 48.5 µg/mL) | 305 | > 500 | 4 | >2 | Active | – | – | –
Cc1ccc(S(=O)(=O)N2N=C(c3ccccc3O)C[C@H]2c2ccccc2O)cc1 | > 63 | > 63 | > 31 | > 31 | – | – | – | > 31 | > 31 | > 16 | > 16 | – | – | – | – | – | –
C/C(=N\NC(=O)NO)c1ccccc1O | > 8 | > 8 | > 8 | > 8 | – | – | – | > 4 | > 4 | > 2 | > 2 | – | – | – | – | – | –
Cc1ccc(S(=O)(=O)N2N=C(c3ccccc3O)C[C@H]2c2ccc(O)cc2)cc1 | > 63 | > 63 | > 31 | > 31 | – | – | – | > 31 | > 31 | > 16 | > 16 | – | – | – | – | – | –
N=C(NO)N/N=C/c1ccc(O)cc1 | 43 | 222 (≈ 43.1 µg/mL) | 43 | 132 (≈ 25.6 µg/mL) | 1 | 1 | Active | > 500 | > 500 | > 500 | > 500 | – | – | – | – | – | –
O=C(c1ccncc1)N1N=C(c2ccccc2O)C[C@H]1c1ccccc1O | 8 | 16 (≈ 5.75 µg/mL) | 8 | 16 (≈ 5.75 µg/mL) | 1 | 1 | Active | > 16 | > 16 | > 16 | > 16 | – | – | – | – | – | –
O=C(NO)N1N=C(c2ccccc2O)C[C@H]1c1ccc(O)cc1 | 42 | 125 (≈ 39.2 µg/mL) | 40 | > 31 | 1 | – | – | 13 | > 31 | > 31 | > 31 | >2 | – | – | Active | – | –
Cc1ccccc1[C@@H]1CC(c2ccccc2O)=NN1C(N)=S | 7 | 16 (≈ 4.98 µg/mL) | 7 | 16 (≈ 4.98 µg/mL) | 1 | 1 | Active | > 62 | > 63 | > 31 | > 31 | – | – | – | – | 24 | –
N=C(N)N1N=C(c2ccccc2O)C[C@H]1c1ccc(O)cc1 | 31 | 125 (≈ 37 µg/mL) | 26 | 76 (≈ 22.5 µg/mL) | 1 | 1 | Active | > 125 | > 125 | > 63 | > 63 | – | – | – | – | – | –
CN[C@@H]1[C@H](O[C@H]2[C@H](O[C@H]3[C@H](O)[C@@H](O)[C@H](N=C(N)N)[C@@H](O)[C@@H]3N=C(N)N)O[C@@H](C)[C@]2(O)C=O)O[C@@H](CO)[C@H](O)[C@H]1O [STREPTOMYCIN] | – | – | – | – | – | – | – | 1 | 1 (≈ 0.582 µg/mL) | 1 | 2 (≈ 1.16 µg/mL) | 1 | 2 | Active | – | – | –
O=C(NO)N/N=C/c1ccc(O)cc1 | 97 | 146 (≈ 28.5 µg/mL) | 40 | 97 (≈ 18.9 µg/mL) | 0.4 | 1 | Active | > 250 | > 250 | > 250 | > 250 | – | – | – | – | – | –
NC(=O)N1N=C(c2ccccc2O)C[C@H]1c1ccc(O)cc1 | > 63 | > 63 | > 32 | > 63 | – | – | – | > 31 | > 31 | > 31 | > 31 | – | – | – | – | – | –
Oc1ccccc1C1=NN[C@H](c2ccccc2O)C1 | 25 | 66 (≈ 16.8 µg/mL) | 18 | 59 (≈ 15 µg/mL) | 1 | 1 | Active | 9 | 31 (≈ 7.88 µg/mL) | > 8 | > 8 | – | – | – | – | – | Active
C/C(=N\NC(=O)NO)c1ccc(O)cc1 | > 500 | > 500 | > 500 | > 500 | – | – | – | > 500 | > 500 | > 500 | > 500 | – | – | – | – | – | –
NC(=S)N1N=C(c2ccccc2O)C[C@H]1c1ccccc1O | 53 | 125 (≈ 39.2 µg/mL) | 50 | 125 (≈ 39.2 µg/mL) | 1 | 1 | Active | 181 | > 250 | > 63 | > 63 | – | – | – | – | – | –
O=C(c1ccccc1)N1N=C(c2ccccc2O)C[C@H]1c1ccc(O)cc1 | > 63 | > 63 | > 16 | > 63 | – | – | – | > 31 | > 31 | > 16 | > 16 | – | – | – | – | – | –
NC(=O)N1N=C(c2ccccc2O)C[C@H]1c1ccccc1O | 77 | 208 (≈ 61.8 µg/mL) | 64 | 104 (≈ 30.9 µg/mL) | 1 | 0.5 | Active | > 250 | > 250 | > 250 | > 250 | – | – | – | – | – | –
O=C(NO)N1N=C(c2ccccc2O)C[C@H]1c1ccccc1O | 54 | > 63 | > 32 | > 31 | – | – | – | 8 | > 31 | > 31 | > 31 | >4 | – | – | – | – | –
NNC(=O)c1ccncc1 [ISONIAZID] | 0.07 | 0.2 (≈ 0.0274 µg/mL) | 0.09 | 0.2 (≈ 0.0274 µg/mL) | 1 | 1 | Active | – | – | – | – | – | – | – | – | – | –
Oc1ccc([C@@H]2CC(c3ccccc3O)=NN2)cc1 | 46 | 125 (≈ 31.8 µg/mL) | 37 | 125 (≈ 31.8 µg/mL) | 1 | 1 | – | 20 | > 31 | > 31 | > 31 | >2 | – | – | Active | – | –
O=C(c1ccccc1)N1N=C(c2ccccc2O)C[C@H]1c1ccccc1O | 84 | > 500 | 98 | > 500 | 1 | – | – | > 31 | > 31 | > 63 | > 63 | – | – | – | – | – | –
O=C(NO)N/N=C/c1ccccc1O | > 16 | > 16 | > 16 | > 16 | – | – | – | > 16 | > 16 | > 4 | > 4 | – | – | – | – | – | –
CC(=O)N1N=C(c2ccccc2O)C[C@H]1c1ccccc1O | > 31 | > 32 | > 16 | > 16 | – | – | – | > 31 | > 31 | > 31 | > 31 | – | – | – | – | – | –
CC(=O)N1N=C(c2ccccc2O)C[C@H]1c1ccc(O)cc1 | > 8 | > 8 | > 8 | > 8 | – | – | – | > 16 | > 16 | > 16 | > 16 | – | – | – | – | – | –
O=C(c1ccncc1)N1N=C(c2ccccc2O)C[C@H]1c1ccc(O)cc1 | > 8 | > 8 | > 4 | > 4 | – | – | – | > 8 | > 8 | > 8 | > 8 | – | – | – | – | – | –
O=S(=O)(c1ccccc1)N1N=C(c2ccccc2O)C[C@H]1c1ccc(O)cc1 | > 63 | > 63 | > 31 | > 31 | – | – | – | > 16 | > 16 | > 31 | > 31 | – | – | – | – | – | –
O=S(=O)(c1ccccc1)N1N=C(c2ccccc2O)C[C@H]1c1ccccc1O | > 63 | > 63 | > 16 | > 31 | – | – | – | 8 | > 31 | > 31 | > 31 | >4 | – | – | – | – | –
